What all share (format): functional
The test system of assay [1] is Pseudomonas aeruginosa. Briefly: In Vitro antibacterial activity against (Pa) Pseudomonas aeruginosa ATCC 27853. Put shortly:
(§1)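 Panel of standard ATCC strains plus modified strains: methicillin-resistant, hyperpermeable, β-lactamase-producing (TEM1, TEM2, SHV) and β-lactamase-lacking. MIC determined in Mueller Hinton 2 medium, inoculum 10⁴ cells/mL, incubated 24 h at 37 °C.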

For assay [2], the system named is Escherichia coli. Put plainly: In Vitro antibacterial activity against (Ec) Escherichia coli ATCC 25922. The method, boiled down: as §1
For assay [3], the system named is Staphylococcus aureus. Put plainly: In vitro antibacterial activity against Sa MR(I) heterogeneous methicillin resistant Staphylococcus aureus. The method, boiled down: (§2)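 MIC was determined in Mueller Hinton 2 medium with an inoculum of 10⁴ cells/mL and incubation for 24 h at 37 °C. Strains: Sa(I) is S. aureus ATCC 29213; Sa MR(I) is a heterogeneous methicillin-resistant S. aureus; Sa MR(II) is a homogeneous methicillin-resistant S. aureus.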

In assay [4] the test system is Escherichia coli. Put plainly: In Vitro antibacterial activity against (Ec TEM2) Escherichia coli […] strain. Put shortly: as §1
For assay [5], the system named is Escherichia coli. Put plainly: In Vitro antibacterial activity against (Ec SHV) Escherichia coli […] strain. The method, boiled down: as §1
For assay [6], the system named is Pseudomonas aeruginosa. Briefly: In Vitro antibacterial activity against (Pa) hyperpermeable Pseudomonas aeruginosa […] strain. The method, boiled down:
as §1

The subject of assay [7] is Staphylococcus aureus. Put plainly: In vitro antibacterial activity against Sa(II) Staphylococcus aureus ATCC 25923. Put shortly:
as §1

Assay [8] has as its system Staphylococcus aureus. Briefly: In vitro antibacterial activity against Sa(I) Staphylococcus aureus ATCC 29213. Put shortly:
as §2

Assay [9] relates to Staphylococcus aureus. Put plainly: In vitro antibacterial activity against Sa MR(II) homogeneous methicillin resistant Staphylococcus aureus. The method, boiled down:
as §2

Assay [10] has as its system Escherichia coli. Briefly: In Vitro antibacterial activity against (Ec L) Escherichia coli […] strain. Put shortly: as §1
In assay [11] the test system is Enterococcus faecalis. Put plainly: In Vitro antibacterial activity against (Ef) Enterococcus faecalis ATCC 29212. The method, boiled down: as §1
The subject of assay [12] is Escherichia coli. Put plainly: In Vitro antibacterial activity against (Ec TEM1) Escherichia coli […] strain. The method, boiled down: as §1
For assay [13], the system named is Pseudomonas aeruginosa. Put plainly: In Vitro antibacterial activity against (Pa G242) hyperpermeable Pseudomonas aeruginosa strain. The method, boiled down: as §1
Assay [14] has as its system Escherichia coli. Briefly: In Vitro antibacterial activity against (Ec DC2) hyperpermeable Escherichia coli strain. Put shortly: as §1

Values after ≈ are worked out from the molar mass of the structure shown.

The term MIC denotes the least concentration at which growth counts as inhibited. Read a low MIC as greater potency. As to `C[C@@H](O)[C@H]1C(=O)N2C(C(=O)O)=C(CN3CCCC(C(N)=O)C3)S[C@H]12` (stereo not given in full), the MIC was > 64 µg/mL in assay [1]; 4 µg/mL (≈ 11.3 µM) in assay [2]; 0.12 µg/mL (≈ 0.338 µM) in [3]; 4 µg/mL (≈ 11.3 µM) in [4]; 4 µg/mL (≈ 11.3 µM) in [5]; 1 µg/mL (≈ 2.81 µM) in assay [6]. In addition, the MIC in [7] turned out to be 0.06 µg/mL (≈ 0.169 µM); in assay [8], 0.06 µg/mL (≈ 0.169 µM); in assay [9], 2 µg/mL (≈ 5.63 µM); in assay [10], 8 µg/mL (≈ 22.5 µM); in assay [11], 32 µg/mL (≈ 90 µM); in assay [12], 4 µg/mL (≈ 11.3 µM). Moreover, the MIC in [13] and in assay [14] was 4 µg/mL (≈ 11.3 µM) each time.
`C[C@H](C(N)=O)N(C)CC1=C(C(=O)O)N2C(=O)[C@H]([C@@H](C)O)[C@H]2S1`: the MIC was > 64 µg/mL in [1]; 0.12 µg/mL (≈ 0.364 µM) in assay [2]; 0.06 µg/mL (≈ 0.182 µM) in assay [3]; 0.25 µg/mL (≈ 0.759 µM) in assay [4]; 1 µg/mL (≈ 3.04 µM) in assay [5]; 2 µg/mL (≈ 6.07 µM) in assay [6]. Further, the MIC in [7] was 0.06 µg/mL (≈ 0.182 µM); in assay [8], 0.03 µg/mL (≈ 0.0911 µM); in assay [9], 2 µg/mL (≈ 6.07 µM); in [10], 0.12 µg/mL (≈ 0.364 µM); in assay [11] it was 2 µg/mL (≈ 6.07 µM); in assay [12], 0.25 µg/mL (≈ 0.759 µM). For the same compound, the MIC is 0.25 µg/mL (≈ 0.759 µM) in assay [13] and 2 µg/mL (≈ 6.07 µM) in [14].
Turning to `C[C@@H](O)[C@H]1C(=O)N2C(C(=O)O)=C(CN(CC(N)=O)CC(N)=O)S[C@H]12`, the MIC was > 64 µg/mL in [1]; 0.12 µg/mL (≈ 0.335 µM) in assay [2]; 0.25 µg/mL (≈ 0.698 µM) in assay [3]; 0.25 µg/mL (≈ 0.698 µM) in assay [4]; 0.5 µg/mL (≈ 1.4 µM) in assay [5]; 0.5 µg/mL (≈ 1.4 µM) in assay [6]. Also, the minimum inhibitory concentration (MIC) in assay [7] was 0.06 µg/mL (≈ 0.167 µM); in assay [8], 0.12 µg/mL (≈ 0.335 µM); in assay [9], 1 µg/mL (≈ 2.79 µM); in assay [10] it was 0.25 µg/mL (≈ 0.698 µM); in [11] it was > 64 µg/mL; in assay [12] it was 0.25 µg/mL (≈ 0.698 µM). For the same compound, the MIC in assay [13] and in assay [14] was 0.25 µg/mL (≈ 0.698 µM) each time.
As for `C[C@@H](O)[C@H]1C(=O)N2C(C(=O)O)=C(CN3CCC[C@H]3C(=O)O)S[C@H]12`, the MIC in assay [1] was > 64 µg/mL; in assay [2] it was 2 µg/mL (≈ 5.84 µM); in [3], 1 µg/mL (≈ 2.92 µM); in assay [4], 32 µg/mL (≈ 93.5 µM); in assay [5], 8 µg/mL (≈ 23.4 µM); in [6], 32 µg/mL (≈ 93.5 µM). Also, the MIC is 0.5 µg/mL (≈ 1.46 µM) in assay [7]; 0.03 µg/mL (≈ 0.0876 µM) in assay [8]; 32 µg/mL (≈ 93.5 µM) in [9]; 8 µg/mL (≈ 23.4 µM) in assay [10]; > 64 µg/mL in assay [11]; 8 µg/mL (≈ 23.4 µM) in assay [12]. Moreover, the MIC in assay [13] was 4 µg/mL (≈ 11.7 µM); in assay [14], 16 µg/mL (≈ 46.7 µM).
Turning to `CCN(CC(N)=O)CC1=C(C(=O)O)N2C(=O)[C@H]([C@@H](C)O)[C@H]2S1`, the minimal inhibitory concentration (MIC) in assay [1] was > 64 µg/mL; in [2], 0.5 µg/mL (≈ 1.52 µM); in [4], 1 µg/mL (≈ 3.04 µM); in [5] it was 1 µg/mL (≈ 3.04 µM); in assay [6], 2 µg/mL (≈ 6.07 µM); in [7], 0.06 µg/mL (≈ 0.182 µM). In addition, the MIC in assay [8] is 0.06 µg/mL (≈ 0.182 µM); in [9], 2 µg/mL (≈ 6.07 µM); in assay [10] it was 0.5 µg/mL (≈ 1.52 µM); in [12] it was 0.5 µg/mL (≈ 1.52 µM); in assay [13], 0.5 µg/mL (≈ 1.52 µM); in assay [14] it was 1 µg/mL (≈ 3.04 µM).
As to `CCCCOC(=O)CN(C)CC1=C(C(=O)O)N2C(=O)[C@H]([C@@H](C)O)[C@H]2S1`, the MIC was > 64 µg/mL in [1]; 32 µg/mL (≈ 85.9 µM) in assay [2]; 0.5 µg/mL (≈ 1.34 µM) in assay [3]; > 64 µg/mL in [4]; > 64 µg/mL in assay [5]; > 64 µg/mL in assay [6]. The MIC was 0.25 µg/mL (≈ 0.671 µM) in assay [7]; 0.5 µg/mL (≈ 1.34 µM) in assay [8]; 16 µg/mL (≈ 43 µM) in assay [9]; > 64 µg/mL in assay [10]; 8 µg/mL (≈ 21.5 µM) in assay [11]; > 64 µg/mL in assay [12]. Further, the MIC in [13] was > 64 µg/mL; in [14], 1 µg/mL (≈ 2.68 µM).
On to `C[C@@H](O)[C@H]1C(=O)N2C(C(=O)O)=C(CN(C)CC(=O)NCC(N)=O)S[C@H]12`, for which the MIC in assay [1] was > 64 µg/mL; in [2], 0.25 µg/mL (≈ 0.671 µM); in assay [3] it was 0.25 µg/mL (≈ 0.671 µM); in [4] it was 0.5 µg/mL (≈ 1.34 µM); in [5] it was 0.5 µg/mL (≈ 1.34 µM); in [6], 1 µg/mL (≈ 2.69 µM). Moreover, the MIC in assay [7] was determined as 0.12 µg/mL (≈ 0.322 µM); in assay [8] it was 0.25 µg/mL (≈ 0.671 µM); in assay [9], 4 µg/mL (≈ 10.7 µM); in [10], 0.5 µg/mL (≈ 1.34 µM); in assay [11], 8 µg/mL (≈ 21.5 µM); in assay [12], 0.5 µg/mL (≈ 1.34 µM). Further, the values for the MIC in assay [13] and in [14] were 0.5 µg/mL (≈ 1.34 µM) and 1 µg/mL (≈ 2.69 µM), respectively.
Consider `COC(=O)[C@@H]1CCCN1CC1=C(C(=O)O)N2C(=O)[C@H]([C@@H](C)O)[C@H]2S1`, for which the MIC in [1] is > 64 µg/mL; in assay [2], 4 µg/mL (≈ 11.2 µM); in assay [3], 0.25 µg/mL (≈ 0.701 µM); in [4], 8 µg/mL (≈ 22.4 µM); in assay [5], 8 µg/mL (≈ 22.4 µM); in assay [6] it was 4 µg/mL (≈ 11.2 µM). In addition, the MIC came out at 0.12 µg/mL (≈ 0.337 µM) in [7]; 0.25 µg/mL (≈ 0.701 µM) in assay [8]; 4 µg/mL (≈ 11.2 µM) in [9]; 4 µg/mL (≈ 11.2 µM) in assay [10]; 8 µg/mL (≈ 22.4 µM) in assay [11]; 8 µg/mL (≈ 22.4 µM) in assay [12]. Besides, the figures for the MIC in [13] and in assay [14] were 8 µg/mL (≈ 22.4 µM) and 2 µg/mL (≈ 5.61 µM), respectively.

These data come from ChEMBL document CHEMBL1128718, “2-Substituted penems with amino acid-related side chains: synthesis and antibacterial activity of a new series of beta-lactam antibiotics” (1995).
